UPR CHOP act – activators of apoptotic arm of unfolded protein response (CHOP) | CHO-CHOP luciferase reporter, UPR activation, luminescence; percent of tunicamycin response over DMSO baseline | activation, % at 10 µM | 330,000 compounds, 0.34% hits;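 active means at 10 µM dose, activation of 40% or more, normalized to positive control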;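 further: 100% = tunicamycin at 10 µg/mL and 0% = DMSO alone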
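Evaluation: % reporter activation, DMSO baseline versus tunicamycin full activation; System: CHO-CHOP luciferase reporter cell line; Input: 500 cells/well; Incubation: 6 h compound treatment, 37 °C; Measured by: Steady-Glo luciferase luminescence; Dosing: one dose, 10 µM in 0.5% DMSO; Buffer or medium: F12 medium, 10% FBS; Benchmarks: positive tunicamycin 10 µg/mL, negative DMSO alone.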
CHOP inhibitor – blocks CHOP induction under ER stress; AID 2732; CHO-K1 CHOP-promoter luciferase, tunicamycin-induced, 15-18 h; 220,000 compounds, 3.8% hits; inhibition, % at 10 µM;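 active means compounds that reduced the stress-induced luciferase reporter signal by more than about 70% of percent inhibition, limit read from the data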;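 further: 0% = tunicamycin plus vehicle and 100% = wells without tunicamycin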
UPR XBP1 act – activators of adaptive arm of unfolded protein response (XBP1). CHO-XBP1 luciferase reporter, IRE1-XBP1 UPR activation, luminescence; percent of tunicamycin response, DMSO as zero. activation, % at 20 µM. 330,000 compounds, 0.33% hits. AID 463104;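 active means versus positive control, 20 µM dose yields 30% or more activation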;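 further: 100% = tunicamycin at 10 µg/mL and 0% = DMSO only wells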
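Assay system: IRE1-XBP1 luciferase reporter CHO line. Input: 1000 cells/well. Buffer or medium: F12 with 10% serum. Doses: 20 µM, 1% DMSO. Times: overnight seeding at 37 °C, 6 h compound treatment at 37 °C. Technique: Steady-Glo luciferase glow luminescence, 10 min after reagent addition.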
T cruzi inh – blocks replication of Trypanosoma cruzi; T. cruzi beta-gal in NIH3T3, luminescence, 90 h; inhibition, % (no concentration beside the values); 300,000 compounds, 1.4% hits; AID 1885;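 active means mean inhibition across valid replicates above about 55%, limit read from the data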;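 further: signal also drops with host cell toxicity which is not excluded here; 0% = plate median of DMSO wells and 100% = zero luminescence signal; higher percent means less beta-gal luminescence so fewer parasites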
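System – NIH/3T3 host cells with β-galactosidase reporter T. cruzi · Doses – single 50 nL compound addition per well in DMSO · Reagent – 5000 T. cruzi trypomastigotes/well · Medium – Low-serum DMEM with 2% FBS · Timing – ≥90 h infection period, 3 h prior cell attachment · Evaluation – parasite load inhibition, % · Technique – GalScreen luminescence, 60 min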
Lmaj promast – Leishmania major promastigote growth inhibition | Leishmania major promastigotes, resazurin fluorescence viability | inhibition, % at 10 µM | 200,000 compounds, 9% hits; in the data active means inhibition above about 50%;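 further: promastigotes grown with compound for 44 hours at 28 °C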
Dynein cargo inh – dynein cargo transport inhibition; z-score, hits read low; 3617.4 mouse cells, GR-EGFP nuclear translocation imaging; test concentration mostly 20 µM; stimulated with dexamethasone, 1 µM; hits give low values; 220,000 compounds, 0.47% hits;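 active means plate z-score of nuclear minus cytoplasmic receptor signal below a set negative limit, without overly bright fluorescence or cell loss, cut at about -3.5 in these data, passing the limit was not always enough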;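 further: z-score of nuclear minus cytoplasmic ring GR-EGFP intensity difference per well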
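Also added: dexamethasone, 1.0 µM final. Medium: tet-free, stripped-serum medium. Detection: fixed, Hoechst-stained cells imaged at 10x for EGFP. Read-out: nuclear-to-cytoplasmic GR-EGFP distribution per well. Times: induction 48 h, compound 1 h, agonist 30 min.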
An asterisk follows results filed as active; x = no result shown. The entries come from a sample that favours hits as a whole.

SMILES	UPR CHOP act	CHOP inhibitor	UPR XBP1 act	T cruzi inh	Lmaj promast	Dynein cargo inh
O=C(N/N=C/c1cc([N+](=O)[O-])ccc1O)NC12CC3CC(CC(C3)C1)C2	-2	25	-7	4	33	-0.13
CCc1ccc(NC(=O)CC2C(=O)N(c3ccc(C)cc3)C(=O)N2CCc2ccncc2)cc1 (configuration not stated)	0	8	-1	29	51*	-1
Cc1cccc(NC(=O)CC2SC(=NC3CCCCC3)NC2=O)c1 (configuration not stated)	2	74*	-5	4	5	-0.22
CCN=C1SC(C(=O)Nc2ccc(OC)cc2)CC(=O)N1CC (configuration not stated)	1	30	-2	1	0	-1.2
c1cncc(N=c2scc(-c3cccc4ccccc34)n2CCCn2ccnc2)c1	-1	21	0	47	80*	-0.12
Cc1cccc(OCC(=O)NCCCNC(=O)c2cnccn2)c1	2	x	-3	4	x	x
O=C(COc1ncnc2sccc12)NC1CCCCC1	-1	x	0	x	x	x
CN1CCN(S(=O)(=O)c2ccc(NC(=O)c3ccccc3Cl)cc2)CC1	-1	x	-5	-26	x	x
CCc1nnc(NC(=O)C2CCCN2C(=O)Nc2ccc(Cl)cc2)s1 (configuration not stated)	2	x	1	3	x	x
COc1ccc(-n2cc(CNC3CCN(C)CC3)c(-c3cccc(F)c3)n2)cc1	3	-33	0	17	100*	0.34
O=C(Cc1ccc(Cl)cc1)Nc1ncc([N+](=O)[O-])s1	x	21	x	94*	36	1.3
N#Cc1c(NC(=S)NC(=O)c2ccccc2)sc2c1CCN(CCc1ccccc1)C2	2	47	1	71*	27	-0.34
COc1cccc(NC(=O)Nc2ccc3nsnc3c2)c1	5	58	2	6	99*	x
CC(=O)Nc1cc(C(=O)NCc2ccco2)ccc1Sc1ccc(C)cc1	-2	1	0	-18	75*	1.2
CCN(CC)CCOC(=O)c1ccc(NC(=O)C2(c3ccccc3)CCCC2)cc1	0	27	0	15	70*	-0.27
O=C(NNC(=S)NC(=O)C12CC3CC(CC(C3)C1)C2)c1ccncc1	2	14	18	-2	78*	-0.42
O=C1NC(Cc2ccccc2)c2nc3ccc(Cl)cc3c(=O)n2-c2ccccc21 (configuration not stated)	-1	x	2	x	x	x
O=C(CSc1ccccc1F)NC(=O)c1ccccc1Br	0	x	-1	x	x	x
Cc1ccc(C(=O)N2CCN(c3ccc(NC(=S)NC(=O)Cc4ccccc4)cc3)CC2)cc1	6	74*	1	38	34	-0.024
O=C(Cn1nnc(-c2ccccc2)n1)NCC(=O)Nc1ccc(F)c(F)c1F	-1	x	-3	x	x	x
O=C(CCc1nnc2ccc(NCc3ccccc3)nn12)NC1CCCCC1	-2	x	-6	5	x	x
O=C(CCCc1nc(-c2ccccc2Cl)no1)N1CCOCC1	1	-4	-3	-11	-10	-0.2
COc1ccccc1C(=O)Nc1nc(-c2ccc(S(=O)(=O)N3CCOCC3)cc2)cs1	-6	92*	-4	47	23	1.9
Cc1cc(C(=O)CSc2n[nH]c(N)n2)c(C)n1-c1ccc2c(c1)OCO2	1	27	1	-10	60*	-1.2
COc1cccc(/C=N/NC(=O)c2cc3cc([N+](=O)[O-])ccc3s2)c1O	x	100*	x	23	100*	2.3
SMILES	UPR CHOP act	CHOP inhibitor	UPR XBP1 act	T cruzi inh	Lmaj promast	Dynein cargo inh
CCCC(=O)NC(c1cccs1)c1cc(Cl)c2cccnc2c1O (configuration not stated)	-1	75*	-1	78*	99*	-0.15
CCSc1ncc(/C=N/Nc2ccccc2)n1C	4	52	6	40	15	-0.84
O=C(Nc1cc2c3c(c1)C1CCCC1CN3CC1CCCC21)c1ccccc1 (configuration not stated)	0	57	1	60*	97*	-0.33
CC(C)[C@H](NC(N)=O)C(=O)Nc1cccc(S(=O)(=O)N2CCOCC2)c1	-1	-1	-6	-9	6	0.37
COCCn1c(SCC(=O)NC(C)c2ccc(F)cc2)nc2ccccc21 (configuration not stated)	1	x	-5	5	x	x
CN(Cc1ccccc1)C1=CC(=[N+]2CCCCC2)CC(C)(C)C1	-1	33	0	70*	x	0.94
CCCCCn1c(=O)[nH]c2cc(C(=O)NC3CCN(Cc4ccccc4)CC3)ccc2c1=O	-1	x	-2	35	x	x
Nc1c(-c2ccccc2)cnn1-c1cccc([N+](=O)[O-])c1	5	-14	9	-10	3	-0.97
COCc1cc(=O)[nH]c(Nc2nc(C)c3ccccc3n2)n1	-1	15	2	-1	79*	1.1
CCCCNC(=O)c1cccc2c(=O)c(C)c(-c3ccccc3)oc12	-1	8	-6	9	1	0.28
Cc1ccc(S(=O)(=O)N2[C@@H](c3ccc(C(C)C)cc3)C(C(=O)O)=C[C@H]2C(C)(C)C)cc1	3	x	-1	x	x	x
Cc1cccc(OC(C)C(=O)N2CCN(Cc3ccc4c(c3)OCO4)CC2)c1 (configuration not stated)	-1	x	0	9	x	x
O=C(O)CCSc1nnc(-c2ccc3c(c2)OCO3)o1	-4	86*	-2	-11	-5	-0.06
COc1ccc(C(=O)/C=C/c2ccc(OC)c(Cn3nnc4ccccc43)c2)cc1	3	-80	-5	4	85*	-1.6
Cc1cc(C(=O)N2CCN(c3ncccn3)CC2)nn1C	0	12	1	-11	x	-0.0073
O=C1/C(=C/c2ccc(Cl)cc2)NC(=S)N1Cc1cccnc1	0	2	0	19	84*	1.6
CC[n+]1c(/C=C/Nc2ccccc2)sc2ccccc21	2	3	-3	34	99*	0.076
O=C(c1cc2n(n1)C(C(F)(F)F)CC(c1ccco1)N2)N1CCc2ccccc2C1 (configuration not stated)	0	83*	4	9	54*	0.24
O=S(=O)(c1cccs1)N1CCN(CC(O)COc2cccc(Br)c2)CC1 (configuration not stated)	-1	8	-1	9	98*	-0.38
